Test results: ChEMBL document CHEMBL1149120, “Discovery of potent inhibitors of dihydroneopterin aldolase using CrystaLEAD high-throughput X-ray crystallographic screening and structure-directed lead optimization” (J Med Chem, 2004)

Assay: Inhibition of Staphylococcus aureus 7,8-dihydroneopterin aldolase
Procedure, shortened: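 DHNA expressed in E. coli BL21(DE3) and purified by DEAE, Q-Sepharose and S300 chromatography; 50 nM enzyme with 4 µM 7,8-dihydroneopterin in 20 mM HEPES pH 7.4, 150 mM NaCl, ambient temperature (~29 °C). IC50 is the concentration halving the initial rate.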

| Compound | IC50 [nM] |
| --- | --- |
| Cn1c(N)nc(-c2ccccc2)c(Br)c1=O | 38000 |
| Nc1nc(O)c2nn(-c3cccc(C(=O)NCc4cc(C(F)(F)F)cc(C(F)(F)F)c4)c3)nc2n1 | 1000 |
| Nc1nc(O)c2nn(-c3cccc(C(=O)NCc4ccc(Oc5ccccc5)cc4)c3)nc2n1 | 22000 |
| Cc1nc(N)nc(O)c1N(Cc1ccc(Cl)c(Cl)c1)N=O | 1300 |
| Nc1nc(O)c2nn(-c3cccc(C(=O)NCCCCO)c3)nc2n1 | 2000 |
| CCC(CO)(CO)CNC(=O)c1cccc(-n2nc3nc(N)nc(O)c3n2)c1 | 950 |
| Nc1nc(O)c2nn(-c3cccc(C(=O)NCCCO)c3)nc2n1 | 2300 |
| NC1=NC(=O)C2N=C(S)N=C2N1 (configuration not stated) | 1000 |
| Nc1nc(O)c2nn(-c3cccc(C(=O)NCc4ccc(-c5ccccc5)cc4)c3)nc2n1 | 25000 |

The next compounds have a lower IC50 than those just listed; values first:

| IC50 [nM] | Compound |
| --- | --- |
| 740 | Nc1nc(O)c2nn(-c3cccc(C(=O)NCC4(O)CCCCC4)c3)nc2n1 |
| 550 | Nc1nc(O)c2nn(-c3cccc(C(=O)NCc4ccc5c(c4)CCO5)c3)nc2n1 |
| 350 | Nc1nc(O)c2nn(-c3cccc(C(=O)NC[C@@H]4CCCCC[C@H]4O)c3)nc2n1 |
| 600 | Nc1nc(O)c2cc(N(C=O)Cc3ccc(Cl)c(Cl)c3)ccc2n1 |
| 310 | Nc1nc(O)c2nn(-c3cccc(C(=O)NCc4ccc5c(c4)OCO5)c3)nc2n1 |
| 320 | Nc1nc(O)c2nn(-c3cccc(C(=O)NC[C@H]4CCCC[C@@H]4O)c3)nc2n1 |
| 730 | CC(C)(CO)CNC(=O)c1cccc(-n2nc3nc(N)nc(O)c3n2)c1 |
| 410 | Nc1nc(O)c2nn(-c3cccc(C(=O)NC[C@H]4CCCC[C@H]4O)c3)nc2n1 |
